Activity calls are given as the source filed them. No cut-off for these calls is given here.

Assay [1] concerns Radical scavenging activity. Description: Antioxidant activity assessed as DPPH free radical scavenging activity at 100 uM after 20 mins. The format is functional. Summed up:
(§1)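 Compound solutions in ethanol were mixed with an equal volume of DPPH in absolute ethanol, giving compound concentrations of 50 and 100. Ethanol served as the control. Absorbance at 517 nm was read after 20 and 60 min at room temperature. Each run was done at least in triplicate, with the SD of absorbance under 10% of the mean.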
(In general: The DPPH test is a chemical assay of radical scavenging.)

Assay [2] deals with Radical scavenging activity. Description: Antioxidant activity assessed as DPPH free radical scavenging activity at 100 uM after 60 mins. The format is functional. Summed up: as §1
Assay [3] in a line: Antioxidant activity assessed as inhibition of superoxide anion radical production at 100 uM after 2 mins by nitroblue tetrazolium method. The format is functional. Summed up: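 This was a nitroblue tetrazolium assay. The mixture held […] in 19 mM phosphate buffer, pH 7.4. Compounds were preincubated 2 min before NADH was added. After 2 min at room temperature, absorbance at 560 nm was read against a PMS-containing blank. Runs were done at least in triplicate.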

For assay [4], the system named is Radical scavenging activity. Description: Antioxidant activity assessed as reduction in DPPH stable free radical at 50 uM after 20 mins. In kind it is functional. The procedure, abridged: as §1
The subject of assay [5] is Radical scavenging activity. Description: Antioxidant activity assessed as reduction in DPPH free radical at 50 uM after 60 mins. In kind it is functional. The procedure, abridged: as §1
The nature of assay [6]: Antioxidant activity assessed as hydroxyl radical scavenging activity at 100 uM after 30 mins. In kind it is functional.
For another assay, the system named is Glycine max. The assay can be described thus: Inhibition of soybean lipoxygenase assessed as conversion of sodium linoleate to 13-hydroperoxylinoleic acid at 100 uM. The procedure, abridged: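 Soybean lipoxygenase was measured by UV absorbance. Runs were done at least in triplicate, with the SD of absorbance under 10% of the mean.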
Assay [7] in a line: Antioxidant activity assessed as inhibition of AAPH-induced lipid peroxidation at 100 uM. The format is functional.
For assay [8], the system named is Radical scavenging activity. The assay can be described thus: Antioxidant activity assessed as DPPH free radical scavenging activity at 100 uM. The format is functional. Summed up:
as §1

As usually defined, the inhibition is how much of the control response was suppressed. For `O=c1cc(N2CC=CC2)c2ccccc2o1`, the Activity in assay [1] came to 8%; in assay [2] it was 27%. Also, in [3], the inhibition result is “inactive”. Besides, the result in assay [4] and in assay [5] was inactive. Further, the values for the inhibition (in [6]; in the assay with Glycine max; in assay [7]) were 83%, 43% and 100%, respectively.
On to `O=c1ccc2cc(N3CC=CC3)ccc2o1`, for which the Activity in assay [1] amounted to 49%; in assay [2], 71%. The inhibition result in assay [3] was “inactive”. Further, the result in [4] and in assay [5] was inactive. Also, the results for the inhibition in assay [6] and in assay [7] were 90% and 86%, respectively.
In the case of `Cc1ccc2oc(=O)ccc2c1N1CC=CC1`, the Activity was 5% in assay [1], 5% in [2] and “Dose-dependent effect” in [8]. The inhibition entry in assay [3] is “inactive”. Besides, the outcome in assay [4] and in [5] was inactive. Also, the inhibition in assay [7] was determined as 57%.
For `CC(Cc1ccc(O)c(O)c1)C(C)Cc1ccc(O)c(O)c1` (stereo not drawn), the figures for the Activity in assay [1], in assay [2] and in [8] were 81%, 83% and “Dose-dependent effect”, respectively. The inhibition in the assay on Glycine max is 84%.
Regarding `Cc1c(C)c2c(c(C)c1O)CCC(C)(C(=O)O)O2` (stereo not drawn), the inhibition in assay [6] came out at 63%; in assay [7], 73%. Besides, the Activity entry in assay [8] was “Dose-dependent effect”.
`Cc1ccc2ccc(=O)oc2c1`: the Activity in assay [1] is 2%; in [2], 2%; in assay [8], “Dose-dependent effect”. The inhibition was 44% in assay [6] and 89% with Glycine max.
For the molecule `O=c1ccc2cc(-n3cccc3)ccc2o1`, the Activity in assay [1] was 18%; in assay [2] it was 19%; in assay [8], “Dose-dependent effect”. In [3], the inhibition entry is “inactive”. Also, the result in [4] and in assay [5] was inactive. In addition, the inhibition in [7] was determined as 1%.
As to `O=c1ccc2ccccc2o1`, the Activity was 5% in assay [1], 21% in [2] and “Dose-dependent effect” in assay [8]. For the same molecule, the inhibition in [6] worked out at 78%; in the assay with Glycine max it was 15%.
For the molecule `Cc1cc2ccc(=O)oc2cc1-n1cccc1`, the Activity in assay [1] is 13%; in assay [2] it was 13%; in [8], “Dose-dependent effect”. The inhibition result in assay [3] is “inactive”. For the same molecule, the result in assay [4] and in assay [5] was inactive. Also, the inhibition in [6] came out at 88%.
For the molecule `Cc1cc2oc(=O)ccc2cc1N1CC=CC1`, the Activity in [1] is 9%; in assay [2], 10%; in [8], “Dose-dependent effect”. For the same molecule, in [3], the inhibition result was “inactive”. The result in [4] and in assay [5] was inactive. Besides, the figures for the inhibition (in assay [6]; with Glycine max; in assay [7]) were 77%, 60% and 91%, respectively.
For `Cc1cc(=O)oc2cc(-n3cccc3)ccc12`, the values for the Activity in [1], in assay [2] and in assay [8] were 14%, 14% and “Dose-dependent effect”, respectively. The inhibition entry in assay [3] is “inactive”. Moreover, the result in assay [4] and in [5] was inactive. The inhibition in [6] was 9%; in the assay with Glycine max, 12%; in assay [7], 46%.
As to `Cc1cc2oc(=O)ccc2cc1-n1cccc1`, the results for the Activity in assay [1], in [2] and in assay [8] were 14%, 14% and “Dose-dependent effect”, respectively. Besides, the inhibition result in [3] is “inactive”. In addition, the result in assay [4] and in [5] was inactive.
`Cc1cc(=O)oc2cc(N3CC=CC3)ccc12`: the Activity in assay [1] was 5%; in assay [2], 20%. Further, the inhibition entry in assay [3] was “inactive”. Also, the result in assay [4] and in assay [5] was inactive. In addition, the inhibition in [6] was 85%; in the assay with Glycine max it was 28%; in assay [7], 87%.
For the molecule `Cc1cc2ccc(=O)oc2cc1N1CC=CC1`, the results for the Activity in [1], in assay [2] and in assay [8] were 5%, 7% and “Dose-dependent effect”, respectively. In addition, the inhibition result in [3] was “inactive”. Also, the result in assay [4] and in assay [5] was inactive. In addition, the inhibition in assay [6] is 41%; with Glycine max, 52.5%; in [7] it was 24%.
With `Cc1ccc2oc(=O)ccc2c1-n1cccc1`, the Activity in assay [1] was 7%; in [2] it was 7%; in assay [8], “Dose-dependent effect”. The inhibition entry in assay [3] was “inactive”. The outcome in [4] and in assay [5] was inactive. In addition, the inhibition in assay [6] came out at 91%; in the assay with Glycine max, 55.5%; in assay [7], 71%.

Source of the values: ChEMBL document CHEMBL1909573, “Synthesis and biological evaluation of (2,5-dihydro-1H-pyrrol-1-yl)-2H-chromen-2-ones as free radical scavengers” (Eur J Med Chem, 2011).
